Compound activity as filed in PubChem.
In the library only some 2.8% were active in any assay of this set; here they are far more common.
NPY1 pot ag = NPY-Y1 receptor potentiators or agonists, primary screen, cell-based | AID 1304, 2008 | activation, % at 3.6 µM | NPY-Y1 expressing cells, potentiator/agonist activation | hit rate 0.37% among 220,000; in the data active means activation above about 33%, passing the limit was not always enough;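 further: cells stimulated with NPY at EC10 then isoproterenol at EC100; 0% = low agonist plus stimulus and 100% = saturating agonist plus stimulus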
EP2 modulator = EP2 receptor modulators, cAMP readout, primary screen, cell-based, HTRF cAMP, PGE2 stimulation; EP2-expressing cells, cAMP HTRF FRET, PGE2 co-stimulation; hit rate 0.83% among 260,000; induction, % at 25 µM; AID 940, 2007; Prostaglandin E2 receptor EP2 subtype (Homo sapiens), P43116;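 active means compounds whose cAMP rise, as percent of the full-agonist control response, exceeds 60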;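 further: rat C6 glioma line stably carrying human EP2 under a CMV promoter; the protocol text gives 20 µM as final concentration; 100% = response of wells given 1 µM PGE2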
EP2 antag = human EP2 receptor antagonists, primary screen, TR-FRET cAMP, C6 glioma cells; C6 glioma cells expressing human EP2; cells stimulated with saturating PGE2; AID 1422, 2008; hit rate 0.52% among 260,000; inhibition, % at 25 µM; Prostaglandin E2 receptor EP2 subtype (Homo sapiens), P43116;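 active means percent inhibition above 40 after rounding to a whole number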;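 further: rat C6 glioma host cells with rolipram phosphodiesterase inhibitor present; the protocol text gives 20 µM as final concentration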
NPY-Y2 PAM-ag = NPY-Y2 potentiators or agonists, primary screen, cell-based; Neuropeptide Y receptor type 2 (Homo sapiens), P49146; hit rate 0.45% among 220,000; activation, % at 3.6 µM; cells expressing NPY-Y2, potentiator/agonist read-out; AID 1359, 2008; in the data active means activation above about 27%;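 further: cells stimulated with NPY near EC25 plus isoproterenol at EC100; 0% = vehicle plus submaximal agonist and 100% = vehicle plus saturating agonist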
Target sequence (P49146 whole entry, looked up): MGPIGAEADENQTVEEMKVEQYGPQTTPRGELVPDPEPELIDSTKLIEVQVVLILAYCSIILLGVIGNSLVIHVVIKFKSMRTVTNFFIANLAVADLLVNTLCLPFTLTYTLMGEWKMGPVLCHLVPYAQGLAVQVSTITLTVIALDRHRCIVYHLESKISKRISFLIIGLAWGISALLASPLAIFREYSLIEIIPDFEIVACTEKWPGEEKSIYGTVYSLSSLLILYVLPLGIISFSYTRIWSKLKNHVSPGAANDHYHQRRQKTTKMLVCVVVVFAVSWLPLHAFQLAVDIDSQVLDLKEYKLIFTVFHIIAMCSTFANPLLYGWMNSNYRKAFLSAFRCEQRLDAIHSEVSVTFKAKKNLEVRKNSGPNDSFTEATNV
NPY Y1 blocker = NPY-Y1 receptor antagonists, primary screen, cell-based; hit rate 1% among 200,000; inhibition, % at 3.6 µM; HEK293-CNG Y1 cells, membrane potential fluorescence; NPY at EC95, then isoproterenol; AID 1040, 2008; Neuropeptide Y receptor type 1 (Homo sapiens), P25929;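 active means inhibition above the campaign mean inhibition of all tested compounds plus 3 SD, cut at about 20% in these data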;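 further: 0% = DMSO wells given NPY plus isoproterenol and 100% = isoproterenol alone without NPY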
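Assay system: HEK293 cells with Y1 receptor plus CNG channel | Probe or stimulus: NPY (25 nM), isoproterenol (1 µM), Ro 20-1724 (25 µM) | Timing: Compound incubation 1 h at room temperature, readout 45 min post-stimulation | Measured by: Membrane-potential fluorescent dye readout | Benchmarks: High control isoproterenol alone, low control NPY with isoproterenol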
NPY-Y2 antag = NPY-Y2 receptor antagonists, primary screen, cell-based; inhibition, % at 2.7 µM; Neuropeptide Y receptor type 2 (Homo sapiens), P49146; NPY-Y2 expressing cells, antagonist mode; AID 793, 2007; hit rate 0.99% among 140,000; in the data active means inhibition above about 17%;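 further: 0% = vehicle with agonist challenge and 100% = reference antagonist with challenge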
EP2 cAMP induct = cAMP induction in EP2, EP4, beta2-AR and parental cells, confirmation, counter-screen for EP2 modulator project, cell-based, five parallel assays, C6 glioma, HEK293. shares compounds with EP2 modulator. cAMP HTRF induction; plus low (about EC15) PGE2 agonist. calls only at 20 µM (by protocol). hit rate 47% among 1,300. AID 1080, 2008;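 active means cAMP induction above 50% in the main assay while under 30% in all four parallel counter assays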;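 further: rat C6 glioma cells stably expressing human EP2 receptor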
Active calls of the source: *; i = inactive; / = no result given; + = active, no number.

SMILES	NPY1 pot ag	EP2 modulator	EP2 antag	NPY-Y2 PAM-ag	NPY Y1 blocker	NPY-Y2 antag	EP2 cAMP induct
COc1ccc2cc1Oc1ccc(cc1)C[C@H]1c3c(cc4c(c3Oc3cc5c(cc3OC)CCN(C)[C@@H]5C2)OCO4)CCN1C	/	-20	3	/	/	/	/
NC(=O)COc1ccc(Cl)cc1C1C2=C(CCCC2=O)NC2=C1C(=O)CCC2	/	8	7	/	/	/	/
Cc1cccc(C(=O)Nc2nc(C)c(C(=O)N3CCCCC3)s2)c1	/	-43	9	/	/	/	/
COc1ccc(-c2nc(NC(C)=O)sc2-c2ccc(OC)cc2)cc1	-6	56	12	7	-6	/	i
O=C(CSc1ncnc2c1oc1ccccc12)Nc1cccc(F)c1	-15	67*	13	-2	-1	0	i
CCOc1cc(CN2CCc3c(nc(N4CC(C)OC(C)C4)[nH]c3=O)C2)ccc1O (configuration not stated)	/	2	/	/	/	/	/
CCN(CC)P(=O)(Nc1ccccc1Br)c1ccc(N(C)C)cc1NC(=O)c1ccco1 (configuration not stated)	7	66*	5	13	1	/	i
N#Cc1c(NC(=S)NC(=O)c2ccccc2)sc2c1CCCC2	-10	-28	9	8	-5	1	/
Cc1cc(C)c2cc(CN(CCO)C(c3nnnn3C3CCCCC3)C(C)C)c(=O)[nH]c2c1 (configuration not stated)	/	-13	12	/	/	/	/
CN1CCN(C(=O)C2CCN(S(=O)(=O)c3ccccc3)CC2)CC1	/	-15	11	/	/	/	/
Nc1n[nH]c2c1C1(CCCCC1)Cc1ccccc1-2	1	74*	4	8	6	3	+
Cc1ccc(C(=O)Nc2ccccc2N2CCCCC2)cc1[N+](=O)[O-]	-9	66*	1	3	10	/	+
CCCC(=O)Nc1nnc(SCC(=O)N2CCN(c3ccccc3)CC2)s1	-4	9	5	7	/	/	/
CN(CC(=O)Nc1ccccc1-c1ccccc1)Cc1ccccc1Cl	23	71*	4	-4	3	/	+
CCOC(=O)c1c(NC(=O)CSc2nnc(-c3ccncc3)n2C)sc2c1CCCC2	/	15	8	/	/	/	/
Cc1oc(-c2ccccc2)cc1C(=O)Nc1cccc(/C=C\C(=O)O)c1	-7	82*	10	-31	2	/	+
Cn1c(SCC(=O)NC(C)(C)C)nc2cccnc21	/	0	19	/	/	/	/
COc1ccc(-c2ccc(=O)n(CC3CCN(C(=O)c4cccc(OC)c4)CC3)n2)cc1	/	-21	/	/	/	/	/
CCOC(=O)c1c(NC(=O)CN2C(=O)NC3(CCCCCC3)C2=O)sc(C)c1-c1ccc(C)cc1	-10	68*	13	2	0	5	+
Oc1ccc2ccccc2c1Cc1c(O)ccc2ccccc12	/	70*	12	/	/	/	i
COc1ccc(C2CC(c3cccs3)=NN2C(=O)c2ccco2)cc1OC (configuration not stated)	5	17	10	-10	/	/	/
CCCNC(=O)c1ccccc1NS(=O)(=O)c1cccs1	/	6	11	/	/	/	/
Cc1nc(N2N=C(c3ccc(Cl)cc3)CC2c2ccco2)sc1C(=O)N(C)C (configuration not stated)	-8	72*	5	-11	9	/	+
COc1ccc2c(COC(=O)c3n[nH]c4ccccc34)cc(=O)oc2c1	-19	75*	10	-26	11	1	i
Clc1ccc(C2(NCc3cnc(N4CCOCC4)nc3)CC2)c(Cl)c1	/	-96	9	/	/	/	/
SMILES	NPY1 pot ag	EP2 modulator	EP2 antag	NPY-Y2 PAM-ag	NPY Y1 blocker	NPY-Y2 antag	EP2 cAMP induct
CCOc1ccc(N(Cc2ccc(OC)cc2)C(=O)c2ccco2)cc1	-7	65*	7	12	9	/	i
CC1(C)C2CCC1(C)C(OC(=O)CC(=O)O)C2 (configuration not stated)	8	62*	17	-2	-3	-1	+
COc1ccc(OC)c(NC(=O)COC(=O)c2c3c(nc4ccccc24)CCCC3)c1	-31	21	3	-13	8	11	/
C[C@H](Cn1nnc2ccccc21)NC(=O)C1(c2ccccc2)CC1	/	6	11	/	/	/	/
O=C(Nc1ccccc1N1CCCCC1)c1ccccc1F	-12	61*	7	2	9	5	+
COc1ccc(C2(C(=O)N3CCCC(c4ncncc4-c4ccncc4)C3)CCCC2)cc1 (configuration not stated)	/	-92	/	/	/	/	/
CCN(CC)C(=O)C1(P(=O)(c2ccccc2)c2ccccc2)CCC1	-3	21	10	-15	/	/	/
O=c1[nH]c(N/N=C/c2ccccc2)nc2ccccc12	-28	69*	6	-26	1	9	+
CCSc1n[nH]c2nc3c(c(=O)n12)C1(CCCC1)Cc1ccccc1-3	7	-1	14	9	-1	1	/
O=C(Nc1ccccc1-c1nc2ccccc2s1)c1ccc(Br)o1	-4	78*	13	17	-5	-2	+
C=CCSc1nc2ccsc2c(=O)n1-c1ccccc1	1	68*	5	-2	3	/	i
CCn1cc(CNC(=O)c2cnn3c(C(F)F)cc(-c4ccccc4)nc23)c(C)n1	/	-23	5	/	/	/	/
COc1cc(/C=N/NC(=O)c2cccs2)ccc1OCc1ccccc1	-47	5	7	-27	-1	4	/
O=C(CSCc1cccc(Cl)c1)Nc1ccccc1-c1ccccc1	-31	67*	9	-5	8	10	+
CCn1c(=O)c2c(nc(SCC(=O)Nc3ccc(C)cc3)n2C)n(C)c1=O	/	-21	9	/	/	/	/
Cc1cc2cc(CN(CC3COCCO3)S(=O)(=O)c3ccc(C)c(Cl)c3)c(=O)[nH]c2cc1C (configuration not stated)	/	-21	12	/	/	/	/
C[C@H](CN(C)C)C(=O)c1ccccc1C(=O)O	/	51	8	/	/	/	i
Cc1cccc(C)c1OCc1nnc(SCC(=O)Nc2nccs2)n1-c1ccccc1	-12	51	-2	-7	7	3	i
CC1=C[N+](=O)c2ccccc2[N+]1=O	/	107*	10	/	/	/	i
Cn1c(=O)sc2cc(S(=O)(=O)NC3CC3c3ccccc3)ccc21 (configuration not stated)	/	-120	13	/	/	/	/
CCC1CCCCN1C(=O)CSc1nc2ccsc2c(=O)n1Cc1ccccc1 (configuration not stated)	0	27	6	-15	18	15	/
CCCNc1nc(-c2ccccc2)c(C(=O)OCC)cc1C#N	-42	37	10	-16	11	7	/
